This is an account of results in ChEMBL document CHEMBL1687796, “Synthesis and spectrum of the neoglycoside ACHN-490” (2010).

Converted amounts (≈) assume the structure as drawn.

Assay type in all cases: functional
The test system of one experiment is Serratia sp. Put plainly: Antibacterial activity against Serratia spp. by broth microdilution method. The note with it: Serratia sp. (in: enterobacteria). In a few lines: (§1)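 MICs were determined by CLSI broth microdilution against clinical isolate panels that included aminoglycoside-resistant isolates. […] MIC90 was derived per group and not calculated when n was <10. Imipenem, ceftobiprole, ciprofloxacin and tigecycline MICs were also determined for the resistant isolates.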
For orientation: Broth dilution looks for growth in wells or tubes with falling amounts of substance.

Another experiment relates to Klebsiella sp. Briefly: Antibacterial activity against Klebsiella spp. by broth microdilution method. In a few lines: as §1
For another experiment, the system named is Citrobacter. Put plainly: Antibacterial activity against Citrobacter spp. by broth microdilution method. In a few lines: as §1
Another experiment deals with Staphylococcus sp. Briefly: Antibacterial activity against Staphylococcus spp. by broth microdilution method. In a few lines: as §1
The test system of another experiment is Pseudomonas aeruginosa. Briefly: Antibacterial activity against Pseudomonas aeruginosa by broth microdilution method. The gist of the method: as §1
Another experiment deals with Enterobacter sp. Briefly: Antibacterial activity against Enterobacter spp. by broth microdilution method. The gist of the method: as §1
A further experiment relates to Escherichia coli. Briefly: Antibacterial activity against Escherichia coli by broth microdilution method. The gist of the method:
as §1

The nature of experiment [1]: Antibacterial activity against indole positive Proteae by broth microdilution method. The gist of the method: as §1
A further experiment concerns Acinetobacter sp. Briefly: Antibacterial activity against Acinetobacter spp. by broth microdilution method. The gist of the method:
as §1

For the next experiment, the system named is Proteus mirabilis. Put plainly: Antibacterial activity against Proteus mirabilis by broth microdilution method. In a few lines:
as §1

In general, MIC50 refers to the lowest concentration that inhibits either 50% of growth or 50% of the strains tested, depending on the study. Higher therefore signals lower susceptibility. Usually MIC90 stands for the lowest concentration that inhibits either 90% of growth or 90% of the strains tested, depending on the study. A high value points to lower susceptibility. Regarding `CN(C)c1cc(NC(=O)CNC(C)(C)C)c(O)c2c1C[C@H]1C[C@H]3[C@H](N(C)C)C(O)=C(C(N)=O)C(=O)[C@@]3(O)C(O)=C1C2=O` [TIGECYCLINE], the MIC50 with Serratia sp. is 2 µg/mL (≈ 3.41 µM); in the experiment with Klebsiella sp., 1 µg/mL (≈ 1.71 µM); in the experiment on Citrobacter, 0.5 µg/mL (≈ 0.854 µM); in the experiment on Staphylococcus sp., 0.25 µg/mL (≈ 0.427 µM); against Pseudomonas aeruginosa it was 16 µg/mL (≈ 27.3 µM); in the experiment with Enterobacter sp., 0.5 µg/mL (≈ 0.854 µM). The MIC50 against Escherichia coli worked out at 0.25 µg/mL (≈ 0.427 µM); in [1], 2 µg/mL (≈ 3.41 µM); in the experiment with Acinetobacter sp. it was 2 µg/mL (≈ 3.41 µM); with Proteus mirabilis, 4 µg/mL (≈ 6.83 µM). Also, the MIC90 against Klebsiella sp. is 2 µg/mL (≈ 3.41 µM); against Staphylococcus sp., 0.5 µg/mL (≈ 0.854 µM); with Pseudomonas aeruginosa, > 16 µg/mL; against Enterobacter sp., 4 µg/mL (≈ 6.83 µM); against Escherichia coli, 0.5 µg/mL (≈ 0.854 µM); in the experiment on Acinetobacter sp., 16 µg/mL (≈ 27.3 µM). Moreover, the MIC90 in the experiment with Proteus mirabilis amounted to 8 µg/mL (≈ 13.7 µM).
Consider `Nc1nc(/C(=N/O)C(=O)N[C@@H]2C(=O)N3C(C(=O)O)=C(/C=C4\CCN([C@@H]5CCNC5)C4=O)CS[C@H]23)ns1` [CEFTOBIPROLE], for which the MIC50 was > 32 µg/mL against Serratia sp.; > 32 µg/mL against Klebsiella sp.; 1 µg/mL (≈ 1.87 µM) in the experiment with Citrobacter; 16 µg/mL (≈ 29.9 µM) against Pseudomonas aeruginosa; > 32 µg/mL in the experiment with Enterobacter sp.; > 32 µg/mL in the experiment on Escherichia coli. The results for the MIC50 (in experiment [1]; against Acinetobacter sp.; in the experiment on Proteus mirabilis) were > 32 µg/mL, > 32 µg/mL and 0.125 µg/mL (≈ 0.234 µM), respectively. In addition, the MIC90 in the experiment with Klebsiella sp., in the experiment on Pseudomonas aeruginosa, in the experiment with Enterobacter sp., with Escherichia coli, against Acinetobacter sp. and in the experiment on Proteus mirabilis was > 32 µg/mL throughout.
`O=C(O)c1cn(C2CC2)c2cc(N3CCNCC3)c(F)cc2c1=O` [CIPROFLOXACIN]: the MIC50 in the experiment with Serratia sp. was found to be 4 µg/mL (≈ 12.1 µM); against Klebsiella sp., 16 µg/mL (≈ 48.3 µM); against Citrobacter it was 8 µg/mL (≈ 24.1 µM); against Staphylococcus sp. it was 16 µg/mL (≈ 48.3 µM); against Pseudomonas aeruginosa, 8 µg/mL (≈ 24.1 µM); against Enterobacter sp., 1 µg/mL (≈ 3.02 µM). Moreover, the MIC50 was > 16 µg/mL in the experiment with Escherichia coli, 16 µg/mL (≈ 48.3 µM) in experiment [1], > 16 µg/mL against Acinetobacter sp. and 2 µg/mL (≈ 6.04 µM) with Proteus mirabilis. Besides, the MIC90 with Klebsiella sp., with Staphylococcus sp., against Pseudomonas aeruginosa, against Enterobacter sp., in the experiment on Escherichia coli and with Acinetobacter sp. was > 16 µg/mL in each case. For the same compound, in the experiment on Proteus mirabilis, the MIC90 was > 16 µg/mL.
Regarding `C[C@@H](O)[C@H]1C(=O)N2C(C(=O)O)=C(SCCNC=N)C[C@H]12` [IMIPENEM ANHYDROUS], the MIC50 worked out at 1 µg/mL (≈ 3.34 µM) against Serratia sp.; 0.25 µg/mL (≈ 0.835 µM) against Klebsiella sp.; 0.5 µg/mL (≈ 1.67 µM) against Citrobacter; 4 µg/mL (≈ 13.4 µM) with Pseudomonas aeruginosa; 1 µg/mL (≈ 3.34 µM) against Enterobacter sp.; 0.125 µg/mL (≈ 0.418 µM) against Escherichia coli. Further, the MIC50 in [1] turned out to be 1 µg/mL (≈ 3.34 µM); in the experiment with Acinetobacter sp., 2 µg/mL (≈ 6.68 µM); in the experiment with Proteus mirabilis, 4 µg/mL (≈ 13.4 µM). In addition, the MIC90 against Klebsiella sp. was > 16 µg/mL; in the experiment on Pseudomonas aeruginosa, 16 µg/mL (≈ 53.4 µM); against Enterobacter sp. it was 4 µg/mL (≈ 13.4 µM); against Escherichia coli, 0.25 µg/mL (≈ 0.835 µM); in the experiment with Acinetobacter sp., > 16 µg/mL; with Proteus mirabilis, 8 µg/mL (≈ 26.7 µM).
